Active and inactive are the calls of the source. The calls are words filed in the database; no cut-off is given here.
Assays:
Mus musculus = test: The effective dose was measured by using mouse writhing assay after the compound administered subcutaneously.; format: functional; conditions: sc
Summary of the method: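 Analgesia in the mouse writhing test induced by acetic acid, with compound given subcutaneously. Salts were dissolved in distilled H₂O; free bases were dissolved by dropwise 1 N HCl and then diluted.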

Rattus norvegicus [1] = test: The Effective dose was measured by using rat tail flick assay after the compound administered intraperitoneally at a dose of 7.7 umol/kg; IA means inactive at the given dose; format: functional, organism-based
Rattus norvegicus [2] = test: The %change in weight from day 0 to day 2 after administering the compound at dose of 80 (mg/kg)/day in rat; format: functional
Summary of the method: (§1)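 Rat physical dependence liability study: drug infused at the stated mg/kg/day for 6 days, with saline-infused controls for 6 days. Body weight was recorded daily and expressed as % change from day 0 on days 1–4. Groups of 4–6 rats; values are means ±.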

Rattus norvegicus [3] = test: The %change in weight from day 0 to day 4 after administering the compound at dose of 40 (mg/kg)/day in rat; format: functional; summary of the method: as §1
Rattus norvegicus [4] = test: The %change in weight from day 0 to day 4 after administering the compound at dose of 80 (mg/kg)/day in rat; format: functional; summary of the method: as §1
Rattus norvegicus [5] = test: The %change in weight from day 0 to day1 after administering the compound at dose of 80 (mg/kg)/day in rat; format: functional; summary of the method: as §1
Rattus norvegicus [6] = test: The %change in weight from day 0 to day 3 after administering the compound at dose of 40 (mg/kg)/day in rat; format: functional; summary of the method: as §1
Rattus norvegicus [7] = test: The %change in weight from day 0 to day 2 after administering the compound at dose of 40 (mg/kg)/day in rat; format: functional; summary of the method: as §1
Rattus norvegicus [8] = test: The %change in weight from day 0 to day 3 after administering the compound at dose of 80 (mg/kg)/day in rat; format: functional; summary of the method: as §1
Rattus norvegicus [9] = test: The %change in weight from day 0 to day1 after administering the compound at dose of 40 (mg/kg)/day in rat; format: functional; summary of the method: as §1
Rattus norvegicus [10] = test: The Effective dose was measured by using rat tail flick assay after the compound administered subcutaneously; lethal at the given dose; format: organism-based; conditions: in vivo, sc
Summary of the method: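 Agonist activity in the rat heat-stimulus tail-flick test. Drug was given subcutaneously and rats were tested 20 min after dosing. Salts were dissolved in distilled H₂O; free bases were dissolved with dropwise 1 N HCl and then diluted. ED₅₀ or inactivity/lethality recorded at the dose indicated.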

| SMILES | ED50 (Mus musculus) [µmol/kg] | ED50 (Rattus norvegicus [1]) | Change (Rattus norvegicus [2]) [%] | Change (Rattus norvegicus [3]) [%] | Change (Rattus norvegicus [4]) [%] | Change (Rattus norvegicus [5]) [%] | Change (Rattus norvegicus [6]) [%] | Change (Rattus norvegicus [7]) [%] | Change (Rattus norvegicus [8]) [%] | Change (Rattus norvegicus [9]) [%] | ED50 (Rattus norvegicus [10]) [µM/kg] |
| --- | --- | --- | --- | --- | --- | --- | --- | --- | --- | --- | --- |
| CCC1CCCC23CCN(CC4CCC4)C(Cc4ccc(OC)cc42)[C@H]13 (some centres not stated) | > 25 | inactive |  |  |  |  |  |  |  |  |  |
| C[C@H]1CC(=O)CC23CCN(CC4CCC4)C(Cc4ccc(O)cc42)[C@H]13.O=C(O)C(O)C(O)C(=O)O (some centres not stated) |  |  | 3.1 | 9.6 | 9.5 | 1.7 | 6.1 | 2 | 5.3 | 1.2 |  |
| COc1ccc2c(c1)C13CCN(C)C(C2)[C@H]1[C@H](C)CC(=O)C3 (some centres not stated) | 2.65 |  |  |  |  |  |  |  |  |  | 9 |
